Data published in ChEMBL document CHEMBL4715736, “Identification of anticancer agents based on the thieno[2,3-b]pyridine and 1H-pyrazole molecular scaffolds” (2016).

Experiments:
Format in all cases: functional
[1] = system: K562; experiment: Growth inhibition of human K562 cells assessed as cell growth at 0.01 uM incubated for 48 hrs by sulforhodamine B assay relative to control; details: read-out: Activity
[2] = system: NCI-H23; experiment: Growth inhibition of human NCI-H23 cells assessed as cell growth at 0.01 uM incubated for 48 hrs by sulforhodamine B assay relative to control; details: read-out: Activity
[3] = system: HCC 2998; experiment: Growth inhibition of human HCC 2998 cells assessed as cell growth at 0.01 uM incubated for 48 hrs by sulforhodamine B assay relative to control; details: read-out: Activity
Summary of the method: (§1)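 NCI Developmental Therapeutics Program NCI60 panel. Compounds that were active in the 10 µM one-dose screen went on to dose–response testing. Growth at each concentration is expressed relative to untreated control (100%). GI50 (concentration giving 50% of maximal inhibition of proliferation) and TGI (concentration giving total growth inhibition) were derived from the curves.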

[4] = system: OVCAR-8; experiment: Growth inhibition of human OVCAR-8 cells assessed as cell growth at 0.01 uM incubated for 48 hrs by sulforhodamine B assay relative to control; details: read-out: Activity
[5] = system: NCI/ADR-RES; experiment: Growth inhibition of human NCI/ADR-RES cells assessed as cell growth at 0.01 uM incubated for 48 hrs by sulforhodamine B assay relative to control; details: read-out: Activity
[6] = system: 786-0; experiment: Growth inhibition of human 786-0 cells assessed as cell growth at 0.01 uM incubated for 48 hrs by sulforhodamine B assay relative to control; details: read-out: Activity; summary of the method: as §1
[7] = system: PC-3; experiment: Growth inhibition of human PC-3 cells assessed as cell growth at 0.01 uM incubated for 48 hrs by sulforhodamine B assay relative to control; details: read-out: Activity
[8] = system: DU-145; experiment: Growth inhibition of human DU-145 cells assessed as cell growth at 0.01 uM incubated for 48 hrs by sulforhodamine B assay relative to control; details: read-out: Activity; summary of the method: as §1
[9] = system: MCF7; experiment: Growth inhibition of human MCF7 cells assessed as cell growth at 0.01 uM incubated for 48 hrs by sulforhodamine B assay relative to control; details: read-out: Activity
[10] = system: T47D; experiment: Growth inhibition of human T47D cells assessed as cell growth at 0.01 uM incubated for 48 hrs by sulforhodamine B assay relative to control; details: read-out: Activity
[11] = system: NCI-H322M; experiment: Growth inhibition of human NCI-H322M cells assessed as cell growth at 0.1 uM incubated for 48 hrs by sulforhodamine B assay relative to control; details: read-out: Activity
[12] = system: Malme-3M; experiment: Growth inhibition of human Malme-3M cells assessed as cell growth at 0.1 uM incubated for 48 hrs by sulforhodamine B assay relative to control; details: read-out: Activity
[13] = system: M14; experiment: Growth inhibition of human M14 cells assessed as cell growth at 0.1 uM incubated for 48 hrs by sulforhodamine B assay relative to control; details: read-out: Activity
[14] = system: IGROV-1; experiment: Growth inhibition of human IGROV-1 cells assessed as cell growth at 0.1 uM incubated for 48 hrs by sulforhodamine B assay relative to control; details: read-out: Activity
[15] = system: MDA-MB-231; experiment: Growth inhibition of human MDA-MB-231 cells assessed as cell growth at 0.1 uM incubated for 48 hrs by sulforhodamine B assay relative to control; details: read-out: Activity
[16] = system: HOP-62; experiment: Growth inhibition of human HOP-62 cells assessed as cell growth at 1 uM incubated for 48 hrs by sulforhodamine B assay relative to control; details: read-out: Activity
[17] = system: HCT-116; experiment: Growth inhibition of human HCT-116 cells assessed as cell growth at 1 uM incubated for 48 hrs by sulforhodamine B assay relative to control; details: read-out: Activity
[18] = system: OVCAR-3; experiment: Growth inhibition of human OVCAR-3 cells assessed as cell growth at 1 uM incubated for 48 hrs by sulforhodamine B assay relative to control; details: read-out: Activity
[19] = system: 786-0; experiment: Growth inhibition of human 786-0 cells assessed as cell growth at 1 uM incubated for 48 hrs by sulforhodamine B assay relative to control; details: read-out: Activity; summary of the method: as §1
[20] = system: PC-3; experiment: Growth inhibition of human PC-3 cells assessed as cell growth at 1 uM incubated for 48 hrs by sulforhodamine B assay relative to control; details: read-out: Activity
[21] = system: MDA-MB-231; experiment: Growth inhibition of human MDA-MB-231 cells assessed as cell growth at 1 uM incubated for 48 hrs by sulforhodamine B assay relative to control; details: read-out: Activity
[22] = system: SNB-19; experiment: Growth inhibition of human SNB-19 cells assessed as cell growth at 100 uM incubated for 48 hrs by sulforhodamine B assay relative to control; details: read-out: Activity
[23] = system: SK-MEL-28; experiment: Growth inhibition of human SK-MEL-28 cells assessed as cell growth at 100 uM incubated for 48 hrs by sulforhodamine B assay relative to control; details: read-out: Activity
[24] = system: SK-MEL-5; experiment: Growth inhibition of human SK-MEL-5 cells assessed as cell growth at 100 uM incubated for 48 hrs by sulforhodamine B assay relative to control; details: read-out: Activity
[25] = system: IGROV-1; experiment: Growth inhibition of human IGROV-1 cells assessed as cell growth at 100 uM incubated for 48 hrs by sulforhodamine B assay relative to control; details: read-out: Activity
[26] = system: OVCAR-3; experiment: Growth inhibition of human OVCAR-3 cells assessed as cell growth at 100 uM incubated for 48 hrs by sulforhodamine B assay relative to control; details: read-out: Activity
[27] = system: OVCAR-5; experiment: Growth inhibition of human OVCAR-5 cells assessed as cell growth at 100 uM incubated for 48 hrs by sulforhodamine B assay relative to control; details: read-out: Activity
[28] = system: A498; experiment: Growth inhibition of human A498 cells assessed as cell growth at 100 uM incubated for 48 hrs by sulforhodamine B assay relative to control; details: read-out: Activity; summary of the method: as §1
[29] = system: NCI-H522; experiment: Growth inhibition of human NCI-H522 cells incubated for 48 hrs by sulforhodamine B assay
Summary of the method: (§2)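 NCI60 panel at the NCI Developmental Therapeutics Program. Only compounds active in the 10 µM screen went to dose-response testing. GI50, the concentration giving 50% of maximal inhibition of proliferation, and TGI, the concentration giving total growth inhibition, were derived from the dose-response curves.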

[30] = system: SNB-75; experiment: Growth inhibition of human SNB-75 cells incubated for 48 hrs by sulforhodamine B assay
Summary of the method: (§3)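 NCI DTP 60-line human tumour panel. Dose-response curves were run only for ligands active in the initial 10 µM screen. GI50 (concentration giving 50% of maximal inhibition of proliferation) and TGI (concentration giving total growth inhibition) were derived from these curves.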

[31] = system: UACC-257; experiment: Growth inhibition of human UACC-257 cells incubated for 48 hrs by sulforhodamine B assay; summary of the method: as §3
[32] = system: OVCAR-8; experiment: Growth inhibition of human OVCAR-8 cells incubated for 48 hrs by sulforhodamine B assay; summary of the method: as §3
[33] = system: MDA-MB-231; experiment: Growth inhibition of human MDA-MB-231 cells incubated for 48 hrs by sulforhodamine B assay; summary of the method: as §2
[34] = system: MDA-MB-468; experiment: Growth inhibition of human MDA-MB-468 cells incubated for 48 hrs by sulforhodamine B assay; summary of the method: as §2
[35] = read-out: LC50 (the source's name)

Which growth at 0.01 µM [1] does the source give for `Cc1cccc(NC(=O)c2sc3nc4c(cc3c2N)C(=O)CCC4)c1` here?
Its growth at 0.01 µM is 97%.

What about the growth at 0.01 µM [2] of the same molecule?
The growth at 0.01 µM was 99%.

What about the growth at 0.01 µM [3] of the same molecule?
Its growth at 0.01 µM is 97%.

And the growth at 0.01 µM [4]?
Its growth at 0.01 µM is 100%.

What about the growth at 0.01 µM [5] of the same molecule?
Its growth at 0.01 µM is 98%.

And the growth at 0.01 µM [6]?
Its growth at 0.01 µM is 88%.

What about the growth at 0.01 µM [7] of the same molecule?
The growth at 0.01 µM was 95%.

And the growth at 0.01 µM [8]?
The growth at 0.01 µM was 102%.

What about the growth at 0.01 µM [9] of the same molecule?
Its growth at 0.01 µM is 86%.

And the growth at 0.01 µM [10]?
Its growth at 0.01 µM is 79%.

And the growth at 0.1 µM [11]?
Its growth at 0.1 µM is 84%.

And the growth at 0.1 µM [12]?
Its growth at 0.1 µM is 64%.

And the growth at 0.1 µM [13]?
Its growth at 0.1 µM is 60%.

And the growth at 0.1 µM [14]?
Its growth at 0.1 µM is 86%.

What about the growth at 0.1 µM [15] of the same molecule?
Its growth at 0.1 µM is 76%.

What about the growth at 1 µM [16] of the same molecule?
Its growth at 1 µM is 30%.

What about the growth at 1 µM [17] of the same molecule?
The growth at 1 µM was 28%.

And the growth at 1 µM [18]?
The growth at 1 µM was -7%.

And the growth at 1 µM [19]?
The growth at 1 µM was 30%.

What about the growth at 1 µM [20] of the same molecule?
The growth at 1 µM was 29%.

What about the growth at 1 µM [21] of the same molecule?
The growth at 1 µM was 40%.

And the growth at 100 µM [22]?
The growth at 100 µM was -74%.

What about the growth at 100 µM [23] of the same molecule?
Its growth at 100 µM is -15%.

And the growth at 100 µM [24]?
The growth at 100 µM was -30%.

What about the growth at 100 µM [25] of the same molecule?
The growth at 100 µM was -4%.

What about the growth at 100 µM [26] of the same molecule?
Its growth at 100 µM is -23%.

What about the growth at 100 µM [27] of the same molecule?
Its growth at 100 µM is -20%.

And the growth at 100 µM [28]?
The growth at 100 µM was -53%.

What about the GI50 [29] of the same molecule?
The GI50 was 0.107 µM.

What about the LC50 [29] of the same molecule?
Its LC50 is over 100 µM.

And the TGI [29]?
Its TGI is 621 µM.

What about the GI50 [30] of the same molecule?
The GI50 was 0.23 µM.

What about the LC50 [30] of the same molecule?
The LC50 was over 100 µM.

What about the TGI [30] of the same molecule?
The TGI was at least 100 µM.

What about the GI50 [31] of the same molecule?
Its GI50 is at least 0.148 µM.

What about the LC50 (concentration killing 50% of cells) [31] of the same molecule?
Its LC50 (concentration killing 50% of cells) is over 100 µM.

And the TGI [31]?
Its TGI is over 100 µM.

What about the GI50 [32] of the same molecule?
Its GI50 is 0.0171 µM.

What about the TGI [32] of the same molecule?
Its TGI is at least 100 µM.

What about the CC50 [32, 35] of the same molecule?
Its CC50 is over 100 µM.

What about the GI50 [33] of the same molecule?
The GI50 was 0.559 µM.

And the TGI [33]?
Its TGI is at least 100 µM.

What about the CC50 [33, 35] of the same molecule?
The CC50 was over 100 µM.

What about the GI50 [34] of the same molecule?
Its GI50 is 0.143 µM.

And the CC50 [34, 35]?
Its CC50 is over 100 µM.
